Test results from ChEMBL document CHEMBL1149276, “Inhibition of Streptococcus suis adhesion by dendritic galabiose compounds at low nanomolar concentration” (J Med Chem, 2004).
pIC50: −log10 of the molar value. Values after ≈ are worked out from the molar mass of the structure shown.

Assays:
Streptococcus suis [1] = assay: Inhibition of Streptococcus suis 836 mediated hemagglutinination of human erythrocytes; assay type: functional
Method in brief: (§1)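 S. suis grown in THY broth at 37 °C without shaking. Twofold dilutions of galabiose compound were preincubated with equal volumes of bacteria for 5 min at room temperature. Then 5% sialidase-treated human erythrocytes were added. After 1 h on ice, agglutination was scored visually. MIC was taken as the lowest concentration giving complete inhibition.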

Streptococcus suis [2] = assay: Relative potency for against treptococcus suis 628 binding to pigeon ovomucoid by surface plasmon resonance assay measured as IC50 for monovalent galobiose compound to the multivalent compound; assay type: functional
Method in brief: (§2)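 SPR competition format. S. suis was cultured in THY broth at 37 °C without shaking. Bacteria were incubated 5 min with inhibitor dilutions in HBS-P buffer, then injected over the sensor chip. The surface was regenerated with 10 mM NaOH between injections. Data from repeated experiments were normalized 0–100 to build inhibition curves. Line 7 expresses potency relative to the monovalent reference.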

Streptococcus suis [3] = assay: Relative potency against Streptococcus suis 836 mediated hemagglutinination of human erythrocytes measured as IC50 for monovalent galobiose compound to the multivalent compound; assay type: functional
Method in brief: (§3)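 Hemagglutination MIC read-out. Bacteria (THY broth, 37 °C, static) were preincubated 5 min at room temperature with twofold inhibitor dilutions. Sialidase-treated 5% human erythrocytes were added and agglutination was scored visually after 1 h on ice. Potency is expressed relative to the monovalent reference galabioside.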

Streptococcus suis [4] = assay: Inhibition of Streptococcus suis 628 binding to pigeon ovomucoid by surface plasmon resonance assay; assay type: functional, organism-based; method in brief: as §2
Streptococcus suis [5] = assay: Inhibition of Streptococcus suis 628 mediated hemagglutinination of human erythrocytes; assay type: functional; method in brief: as §1
Streptococcus suis [6] = assay: Relative potency against Streptococcus suis 628 mediated hemagglutinination of human erythrocytes measured as IC50 for monovalent galobiose compound to the multivalent compound; assay type: functional; method in brief: as §3
Streptococcus suis [7] = assay: Inhibition of Streptococcus suis 628 binding to pigeon ovomucoid by ELISA; assay type: functional, organism-based

Row | Compound | MIC (Streptococcus suis [1]) [µM] | Ratio IC50 (Streptococcus suis [2]) | Ratio IC50 (Streptococcus suis [3]) | pIC50 (Streptococcus suis [4]) | MIC (Streptococcus suis [5]) [µM] | Ratio IC50 (Streptococcus suis [6]) | pIC50 (Streptococcus suis [7])
1 | COC(=O)c1cc(OCCNC(=O)COCC(=O)NCCCO[C@@H]2O[C@H](CO)[C@H](O[C@H]3O[C@H](CO)[C@H](O)[C@H](O)[C@H]3O)[C@H](O)[C@H]2O)cc(OCCNC(=O)COCC(=O)NCCCO[C@@H]2O[C@H](CO)[C@H](O[C@H]3O[C@H](CO)[C@H](O)[C@H](O)[C@H]3O)[C@H](O)[C@H]2O)c1 | 0.07 (≈ 0.0874 µg/mL) | 8 | 22 | 6.63 | 0.006 (≈ 0.0075 µg/mL) | 150 | 
2 | O=C(COCC(=O)NCCCO[C@@H]1O[C@H](CO)[C@H](O[C@H]2O[C@H](CO)[C@H](O)[C@H](O)[C@H]2O)[C@H](O)[C@H]1O)NCC#Cc1ccc(C#CCNC(=O)COCC(=O)NCCCO[C@@H]2O[C@H](CO)[C@H](O[C@H]3O[C@H](CO)[C@H](O)[C@H](O)[C@H]3O)[C@H](O)[C@H]2O)cc1 | 0.09 (≈ 0.106 µg/mL) | 6 | 18 | 6.51 | 0.007 (≈ 0.00825 µg/mL) | 128 | 
3 | COC(=O)c1cc(OCCNC(=O)c2cc(OCCNC(=O)COCC(=O)NCCCO[C@@H]3O[C@H](CO)[C@H](O[C@H]4O[C@H](CO)[C@H](O)[C@H](O)[C@H]4O)[C@H](O)[C@H]3O)cc(OCCNC(=O)COCC(=O)NCCCO[C@@H]3O[C@H](CO)[C@H](O[C@H]4O[C@H](CO)[C@H](O)[C@H](O)[C@H]4O)[C@H](O)[C@H]3O)c2)cc(OCCNC(=O)c2cc(OCCNC(=O)COCC(=O)NCCCO[C@@H]3O[C@H](CO)[C@H](O[C@H]4O[C@H](CO)[C@H](O)[C@H](O)[C@H]4O)[C@H](O)[C@H]3O)cc(OCCNC(=O)COCC(=O)NCCCO[C@@H]3O[C@H](CO)[C@H](O[C@H]4O[C@H](CO)[C@H](O)[C@H](O)[C@H]4O)[C@H](O)[C@H]3O)c2)c1 | 0.04 (≈ 0.108 µg/mL) | 256 | 40 | 8.15 | 0.002 (≈ 0.00538 µg/mL) | 450 | 
4 | COC(=O)c1cccc(OCCNC(=O)COCC(=O)NCCCO[C@@H]2O[C@H](CO)[C@H](O[C@H]3O[C@H](CO)[C@H](O)[C@H](O)[C@H]3O)[C@H](O)[C@H]2O)c1 | 1.6 (≈ 1.11 µg/mL) |  |  | 5.74 | 0.9 (≈ 0.623 µg/mL) |  | 4.35
5 | O=C(CCN(CCNC(=O)CCN(CCC(=O)NCCN(CCC(=O)NCCNC(=O)COCC(=O)NCCCO[C@@H]1O[C@H](CO)[C@H](O[C@H]2O[C@H](CO)[C@H](O)[C@H](O)[C@H]2O)[C@H](O)[C@H]1O)CCC(=O)NCCNC(=O)COCC(=O)NCCCO[C@@H]1O[C@H](CO)[C@H](O[C@H]2O[C@H](CO)[C@H](O)[C@H](O)[C@H]2O)[C@H](O)[C@H]1O)CCN(CCC(=O)NCCN(CCC(=O)NCCNC(=O)COCC(=O)NCCCO[C@@H]1O[C@H](CO)[C@H](O[C@H]2O[C@H](CO)[C@H](O)[C@H](O)[C@H]2O)[C@H](O)[C@H]1O)CCC(=O)NCCNC(=O)COCC(=O)NCCCO[C@@H]1O[C@H](CO)[C@H](O[C@H]2O[C@H](CO)[C@H](O)[C@H](O)[C@H]2O)[C@H](O)[C@H]1O)CCC(=O)NCCN(CCC(=O)NCCNC(=O)COCC(=O)NCCCO[C@@H]1O[C@H](CO)[C@H](O[C@H]2O[C@H](CO)[C@H](O)[C@H](O)[C@H]2O)[C@H](O)[C@H]1O)CCC(=O)NCCNC(=O)COCC(=O)NCCCO[C@@H]1O[C@H](CO)[C@H](O[C@H]2O[C@H](CO)[C@H](O)[C@H](O)[C@H]2O)[C@H](O)[C@H]1O)CCC(=O)NCCNC(=O)COCC(=O)NCCCO[C@@H]1O[C@H](CO)[C@H](O[C@H]2O[C@H](CO)[C@H](O)[C@H](O)[C@H]2O)[C@H](O)[C@H]1O)NCCNC(=O)COCC(=O)NCCCO[C@@H]1O[C@H](CO)[C@H](O[C@H]2O[C@H](CO)[C@H](O)[C@H](O)[C@H]2O)[C@H](O)[C@H]1O | 0.002 (≈ 0.0108 µg/mL) | 256 | 800 | 8.15 | 0.0003 (≈ 0.00162 µg/mL) | 3000 | 
6 | COC(=O)c1cc(OCCNC(=O)COCC(=O)NCCCOCCOCCOCCCNC(=O)COCC(=O)NCCCO[C@@H]2O[C@H](CO)[C@H](O[C@H]3O[C@H](CO)[C@H](O)[C@H](O)[C@H]3O)[C@H](O)[C@H]2O)cc(OCCNC(=O)COCC(=O)NCCCOCCOCCOCCCNC(=O)COCC(=O)NCCCO[C@@H]2O[C@H](CO)[C@H](O[C@H]3O[C@H](CO)[C@H](O)[C@H](O)[C@H]3O)[C@H](O)[C@H]2O)c1 | 0.1 (≈ 0.189 µg/mL) | 12 | 16 | 6.81 | 0.009 (≈ 0.017 µg/mL) | 100 | 
7 | O=C(COCC(=O)NCCCO[C@@H]1O[C@H](CO)[C@H](O[C@H]2O[C@H](CO)[C@H](O)[C@H](O)[C@H]2O)[C@H](O)[C@H]1O)NCC#Cc1cccc(C#CCNC(=O)COCC(=O)NCCCO[C@@H]2O[C@H](CO)[C@H](O[C@H]3O[C@H](CO)[C@H](O)[C@H](O)[C@H]3O)[C@H](O)[C@H]2O)c1 | 0.05 (≈ 0.059 µg/mL) | 6 | 32 | 6.53 | 0.004 (≈ 0.00472 µg/mL) | 225 | 
